Results from different studies.
Lines come from different studies, so protocols differ.
Target: Serine/threonine-protein kinase BRSK2 (BRSK2, Homo sapiens, UniProt Q8IWQ3)
Sequence (Q8IWQ3 1-736, as in one of the studies): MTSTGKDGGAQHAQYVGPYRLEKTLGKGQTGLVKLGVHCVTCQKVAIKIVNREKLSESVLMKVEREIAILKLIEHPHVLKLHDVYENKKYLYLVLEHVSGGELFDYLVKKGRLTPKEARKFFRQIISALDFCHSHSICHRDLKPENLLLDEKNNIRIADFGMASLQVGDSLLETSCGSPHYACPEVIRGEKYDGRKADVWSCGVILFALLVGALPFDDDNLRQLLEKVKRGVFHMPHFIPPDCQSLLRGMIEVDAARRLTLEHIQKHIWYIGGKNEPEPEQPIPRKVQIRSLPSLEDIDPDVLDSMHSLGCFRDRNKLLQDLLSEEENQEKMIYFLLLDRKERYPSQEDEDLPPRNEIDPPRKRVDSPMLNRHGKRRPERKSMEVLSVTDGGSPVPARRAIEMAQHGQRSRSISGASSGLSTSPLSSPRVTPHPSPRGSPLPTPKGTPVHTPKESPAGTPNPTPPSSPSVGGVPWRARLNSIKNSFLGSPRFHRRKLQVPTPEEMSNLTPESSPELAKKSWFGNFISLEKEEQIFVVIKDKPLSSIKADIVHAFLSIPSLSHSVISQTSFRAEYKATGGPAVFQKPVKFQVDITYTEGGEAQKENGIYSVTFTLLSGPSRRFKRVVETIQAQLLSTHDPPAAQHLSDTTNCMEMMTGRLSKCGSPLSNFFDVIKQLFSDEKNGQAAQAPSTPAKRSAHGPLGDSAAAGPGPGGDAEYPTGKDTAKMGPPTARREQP

SMILES | assay | conditions | quantity | result
Cc1ccc(C(=O)Nc2ccc(CN3CCN(C)CC3)c(C(F)(F)F)c2)cc1C#Cc1cnc2cccnn12 | enzyme activity, inhibitor | 23.5 nM | remaining activity | 92%
CNCc1ccccc1-c1csc([C@@H](C)Nc2nc(C)nc3cc(OC)c(OC)cc23)c1 | cell-free assay, competition with immobilised ligand | 1 µM | remaining binding | 100%
Nc1nc(Nc2ccc(S(N)(=O)=O)cc2)nn1C(=O)c1c(F)cccc1F | cell-free assay | 0.5 µM | remaining signal | 49%
Nc1nc(NC2CCCCC2)sc1C(=O)c1ccccc1 | enzyme activity, inhibitor | 10 µM | remaining activity | 93%
CC/C(=N\NC(=O)NCc1cccc(O)c1)c1ccc(O)c(C)c1O | enzyme activity, inhibitor | 0.1 µM | inhibition | 3.7%
Oc1cccc(-c2nc(N3CCOCC3)c3oc4ncccc4c3n2)c1 | enzyme activity, inhibitor | 10 µM | remaining activity | 99%
Cc1ccc(NC(=O)c2ccc(C)c(C(F)(F)F)c2)cc1C#Cc1nn(C2CCC(O)CC2)c2ncnc(N)c12 (stereo not shown) | cell-free assay | 10 µM | remaining signal | 93%
Oc1ccc(-c2nc(-c3ccncc3)c(-c3ccc(F)cc3)[nH]2)cc1 | cell-free assay | 0.5 µM | remaining signal | 101%
FC(F)(F)Oc1cccc(-c2cnc3ccc(-c4ccncc4)nn23)c1 | enzyme activity, inhibitor, radiometric | 1 µM | activity vs control | 81%
Cc1c(C(=O)O)cc(-c2ccc(C3CCNCC3)cc2)c2ccc(-c3ccc(C(F)(F)F)cc3)cc12 | binding, competition with immobilised ligand | 1 µM | remaining binding | 100%
COc1cc(/C=C/C(=O)CC(=O)/C=C/c2ccc(O)c(OC)c2)ccc1O | enzyme activity, inhibitor | 1 µM | activity vs control | 88%
CCN(CC)c1ccc(C2=NNC(=O)CC2C)cc1[N+](=O)[O-] (stereo not shown) | enzyme activity, inhibitor | 10 µM | remaining activity | 104%
CNc1cccc2cc(C(=O)Nc3ccc(C(=O)O)cc3)c(=O)[nH]c12 | enzyme activity, inhibitor | 10 µM | inhibition | 7.8%
O=C(Nc1cnn(-c2csc(C(=O)NC3COC3)c2)c1)Nc1c(F)cccc1Cl | enzyme activity, inhibitor | 5 µM | remaining activity | 100%
Cc1ccc(Nc2nccc(N(C)c3ccc4c(C)n(C)nc4c3)n2)cc1S(N)(=O)=O | enzyme activity, inhibitor | 10 µM | inhibition | -11%
Cc1cnc(NC2CCOCC2)nc1-n1cnc(C(=O)NC(CN)c2cc(F)cc(Cl)c2)c1 (stereo not shown) | enzyme activity, inhibitor, radiometric | 1 µM | remaining activity | 42%
CCS(=O)(=O)c1cc2cc(C[C@](O)(CC(C)(C)c3ccc(F)cc3C(N)=O)C(F)(F)F)[nH]c2cn1 | cell-free assay, competition with immobilised ligand | 1 µM | remaining binding | 100%
O=C1Nc2ccc(Cl)cc2C1=Cc1cc(Cl)c(O)c(Cl)c1 | cell-free assay | 0.5 µM | remaining signal | 77.2%
Cc1cc(NC(=O)c2cccc(S(F)(F)(F)(F)F)c2)cc(-n2ccn3nc(-c4cccnc4)cc23)c1 | cell-free assay, competition with immobilised ligand | 1 µM | remaining binding | 100%
O=C(Nc1cnn(-c2csc(C(=O)NC3COC3)c2)c1)Nc1ccccc1Cl | enzyme activity, inhibitor | 5 µM | remaining activity | 102%
CN(C)C(=O)Cn1cc(-c2nc([C@@](C)(c3ccc(-c4cnc(N)nc4)cc3)C3CC3)no2)cn1 | cell-free assay, competition with immobilised ligand | 1 µM | remaining binding | 100%
Cn1c(=O)n(-c2ccc(C(C)(C)C#N)cc2)c2c3cc(-c4cnc5ccccc5c4)ccc3ncc21 | enzyme activity, inhibitor | 10 µM | remaining activity | 89%
FC(F)(F)c1ccc2c(c1)nc(-c1cccnc1)n2C1CC1 | cell-free assay, competition with immobilised ligand | 1 µM | remaining binding | 90%
COc1ccc(COc2ccc(Cc3cnc(N)nc3N)cc2OC)cc1 | cell-free assay | 0.5 µM | remaining signal | 96.8%
CS(=O)(=O)NCC[C@H](NC(=O)c1cncc2c1cnn2-c1ccc(F)cc1)c1ccnc(S(C)(=O)=O)c1 | cell-free assay, competition with immobilised ligand | 1 µM | remaining binding | 77%
CC(C)(C)c1nc2c(s1)c1nc(N)ncc1c1ccc(NS(=O)(=O)c3c(F)cccc3F)c(F)c12 | enzyme activity, inhibitor, radiometric | 1 µM | remaining activity | 88%
CN([C@@H]1CCc2c(CC(=O)O)c3ccccc3n2C1)S(=O)(=O)c1ccc(F)cc1 | cell-free assay, competition with immobilised ligand | 1 µM | remaining binding | 100%
COc1cc(Nc2cnc(C#N)c(O[C@H](C)CN(C)C)n2)ncc1-c1cnn(C)c1 | enzyme activity, inhibitor, radiometric | 1 µM | remaining activity | 23%
